Measurements taken from ChEMBL document CHEMBL4257556, “Novel 1,3,4-thiadiazole-chalcone hybrids containing catechol moiety: synthesis, antioxidant activity, cytotoxicity and DNA interaction studies” (Medchemcomm, 2018).
pIC50: −log10 of the molar value. Activity calls are given as the source filed them. No cut-off for these calls is given here.

What was measured:
HeLa [1] = assay: Cell cycle arrest in human HeLa cells assessed as accumulation at sub-G1 phase at 2 times IC50 after 24 hrs in presence of caspase-3 inhibitor Z-DEVD-FMK by propidium iodide-staining based flow cytometric method; assay type: functional
How it was run: (§1)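 HeLa cells pretreated 2 h with 40 μM peptide caspase inhibitor (Z-DEVD-FMK caspase-3, Z-IETD-FMK caspase-8 or Z-LEHD-FMK caspase-9), then exposed to 2×IC50 compound; subG1 fraction by propidium iodide flow cytometry, compared with samples lacking inhibitor.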

HeLa [2] = assay: Cell cycle arrest in human HeLa cells assessed as accumulation at sub-G1 phase at 2 times IC50 after 24 hrs in presence of caspase-8 inhibitor Z-IETD-FMK by propidium iodide-staining based flow cytometric method; assay type: functional; how it was run: as §1
Calf thymus DNA [3] = assay: Binding affinity to calf thymus DNA assessed as hyperchromism at 40 uM after 90 mins by UV/visible spectrophotometric analysis; assay type: nucleic-acid assay; conditions: Bos taurus
How it was run: (§2)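 CT-DNA stock in 10 mM Tris-HCl pH 7.9 (A260/A280 1.89–2.01; concentration from ε260 6600 M–1 cm–1). Compound (10, 20 or 40 μM) plus CT-DNA (95 μM) in 40 mM bicarbonate pH 8.4, 37 °C 90 min; spectra 200–800 nm. Hyper/hypochromism at 259 nm from bound versus summed free compound and DNA extinction; triplicate.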

HeLa [4] = assay: Cell cycle arrest in human HeLa cells assessed as accumulation at G2/M phase at IC50 after 24 hrs by propidium iodide staining-based flow cytometric method; assay type: functional
How it was run: (§3)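 HeLa cells treated 24 h at IC50 or 2×IC50 (from 72 h assay), fixed in 70% ethanol, stored at –20 °C ≥1 week, RNase A 30 min 37 °C, propidium iodide stained; flow cytometry, 10 000 gated events. Mean ± SD of three independent experiments; one-way ANOVA with Dunnett's post-test, p < 0.05.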

HeLa [5] = assay: Upregulation of MMP9 gene expression in human HeLa cells at 10 uM after 24 hrs by RT-qPCR method; assay type: functional, cell-based
HeLa [6] = assay: Antioxidant activity in human HeLa cells assessed as decrease in reactive oxygen species at 10 uM after 24 hrs by dichlorofluorescein dye-based flow cytometric method; assay type: functional, cell-based
How it was run: (§4)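 HeLa cells pretreated 24 h with 10 μM compound, washed, loaded with 30 μM DCFH-DA in PBS 45 min at 37 °C. One portion read directly (endogenous ROS); other portion exposed to 10 mM H2O2 30 min at 37 °C. DCF green fluorescence by flow cytometry, 20 000 events per sample; mean ± SD of two independent experiments.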

HeLa [7] = assay: Cell cycle arrest in human HeLa cells assessed as accumulation at sub-G1 phase at 2 times IC50 after 24 hrs in presence of caspase-9 inhibitor Z-LEHD-FMK by propidium iodide-staining based flow cytometric method; assay type: functional; how it was run: as §1
HeLa [8] = assay: Cytotoxicity against human HeLa cells assessed as decrease in cell survival after 72 hrs by MTT assay; assay type: functional, cell-based
How it was run: (§5)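 HeLa (2000/well), A549 and MRC-5 (5000/well) seeded 20 h before treatment; HL-60 (7000/well) 2 h before. Five concentrations (6.25–100 μM or 3.125–50 μM) from 5 mM DMSO stocks, final DMSO ≤1%, 72 h; survival by MTT. Cisplatin positive control; three independent experiments in triplicate.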

Calf thymus DNA [9] = assay: Displacement of Hoechst 33258 from calf thymus DNA assessed as quenching constant by fluorescence spectrophotometric analysis; assay type: nucleic-acid assay; conditions: Bos taurus
How it was run: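 CT-DNA 100 μM (per phosphate) in 40 mM bicarbonate pH 8.4 pretreated 20 min with Hoechst 33258 (28 μM final), then compound added stepwise. Excitation 350 nm, emission 390–550 nm, read at 444 nm, 10 nm slits; H–DNA as control. Quenching constant K by Stern–Volmer, I0/I versus r = [compound]/[DNA]; triplicate.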

HeLa [10] = assay: Downregulation of MMP2 gene expression in human HeLa cells at 10 uM after 24 hrs by RT-qPCR method; assay type: functional, cell-based
HL-60 = assay: Cytotoxicity against human HL60 cells assessed as decrease in cell survival after 72 hrs by MTT assay; assay type: functional, cell-based; conditions: HL-60, 72 h; how it was run: as §5
MRC5 [11] = assay: Induction of DNA damage in human MRC5 cells assessed as formation of DNA breaks at 25 uM after 24 hrs by comet assay relative to control; assay type: functional
How it was run: (§6)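 MRC-5 cells exposed 24 h to 3.125–25 μM compound; DNA damage scored as % tail DNA (tail intensity) by comet assay. PBS negative control; H2O2 50 μM 5 min in-gel positive control. Triplicate, repeated twice; mean ± SD.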

HeLa [12] = assay: Cell cycle arrest in human HeLa cells assessed as accumulation at G2/M phase at 2 times IC50 after 24 hrs by propidium iodide staining-based flow cytometric method; assay type: functional; how it was run: as §3
HeLa [13] = assay: Cell cycle arrest in human HeLa cells assessed as decrease in cell levels at G1 phase at 2 times IC50 after 24 hrs by propidium iodide staining-based flow cytometric method; assay type: functional; how it was run: as §3
MRC5 [14] = assay: Induction of DNA damage in human MRC5 cells assessed as formation of DNA breaks after 24 hrs by comet assay; assay type: functional, cell-based; how it was run: as §6
HeLa [15] = assay: Cell cycle arrest in human HeLa cells assessed as decrease in cell levels at G1 phase at IC50 after 24 hrs by propidium iodide staining-based flow cytometric method; assay type: functional; how it was run: as §3
Calf thymus DNA [16] = assay: Binding affinity to calf thymus DNA assessed as hyperchromism at 10 uM after 90 mins by UV/visible spectrophotometric analysis; assay type: nucleic-acid assay; conditions: Bos taurus; how it was run: as §2
A549 = assay: Cytotoxicity against human A549 cells assessed as decrease in cell survival after 72 hrs by MTT assay; assay type: functional, cell-based; conditions: A549, 72 h; how it was run: as §5
[17] = Antioxidant activity assessed as DPPH free radical scavenging activity after 30 mins; assay type: functional
How it was run: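 DPPH (0.05 mM in methanol) mixed with equal volume of compound (DMSO solution diluted in methanol), kept in dark at room temperature 30 min; absorbance at 517 nm, methanol control, ascorbic acid positive control. IC50 = concentration giving 50% of maximum scavenging; mean ± SD of independent triplicate experiments.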

HeLa [18] = assay: Downregulation of miR-155 expression in human HeLa cells at 10 uM after 24 hrs by RT-qPCR method; assay type: functional, cell-based
HeLa [19] = assay: Cell cycle arrest in human HeLa cells assessed as accumulation at sub-G1 phase at IC50 and 2 times IC50 after 24 hrs by propidium iodide staining-based flow cytometric method; assay type: functional; how it was run: as §3
DNA = assay: Induction of Escherichia coli pUC19 DNA cleavage after 90 mins by agarose gel electrophoresis method; assay type: nucleic-acid assay
How it was run: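 Plasmid pUC19 (from E. coli XL1 blue; 460 ng, 12 nM) incubated with compound (0.05–0.4 mM; from 2 mM DMSO stock) in 20 μL 40 mM bicarbonate pH 8.4 at 37 °C for 90 min; 1% agarose gel in TAE at 80 V, ethidium bromide staining, UV at 312 nm; supercoiled/nicked/linear forms scored.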

Calf thymus DNA [20] = assay: Binding affinity to calf thymus DNA at 10 to 40 uM after 90 mins by UV/visible spectrophotometric analysis; assay type: nucleic-acid assay; conditions: Bos taurus; how it was run: as §2
HeLa [21] = assay: Prooxidant activity in human HeLa cells assessed as increase in H2O2-induced reactive oxygen species at 10 uM preincubated for 24 hrs followed by H2O2 addition and measured after 30 mins by dichlorofluorescein dye-based flow cytometric method; assay type: functional, cell-based; how it was run: as §4

Cc1cccc(C(=O)/C=C/c2ccc(C(=O)Nc3nnc(-c4ccc(O)c(O)c4)s3)cc2)c1
Activity (HeLa [1]): inactive | Activity (HeLa [2]): inactive | Activity (Calf thymus DNA [3]): -4.9% | Activity (HeLa [4]): Active | Activity (HeLa [5]): Active | Activity (HeLa [6]): Active | Activity (HeLa [7]): inactive | pIC50 (HeLa [8]): 5.02 | K (Calf thymus DNA [9]): 2.95 | Activity (HeLa [10]): Active | pIC50 (HL-60): 5.08 | Activity (MRC5 [11]): 38% | Activity (HeLa [12]): Active | Activity (HeLa [13]): Active | Activity (MRC5 [14]): Dose-dependent effect | Activity (HeLa [15]): Active | Activity (Calf thymus DNA [16]): -13.7% | pIC50 (A549): 4.55 | pIC50 [17]: 4.77 | Activity (HeLa [18]): inactive | Activity (HeLa [19]): Active | Activity (DNA): inactive | Activity (Calf thymus DNA [20]): Active | Activity (HeLa [21]): inactive
